CHRM4 PAM = potentiates acetylcholine response at human M4 receptor; CHO-K1 hM4/Gqi5, Fluo-8 calcium fluorescence, ACh EC20; 0% = ACh EC20, 100% = maximal ACh; activation, % at 3 µM; 360,000 compounds, 0.4% hits; AID 624126;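 active means activation above its plate's cutoff, the mean activation of sample wells plus 3 SD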
Target sequence (P08173 whole entry, looked up): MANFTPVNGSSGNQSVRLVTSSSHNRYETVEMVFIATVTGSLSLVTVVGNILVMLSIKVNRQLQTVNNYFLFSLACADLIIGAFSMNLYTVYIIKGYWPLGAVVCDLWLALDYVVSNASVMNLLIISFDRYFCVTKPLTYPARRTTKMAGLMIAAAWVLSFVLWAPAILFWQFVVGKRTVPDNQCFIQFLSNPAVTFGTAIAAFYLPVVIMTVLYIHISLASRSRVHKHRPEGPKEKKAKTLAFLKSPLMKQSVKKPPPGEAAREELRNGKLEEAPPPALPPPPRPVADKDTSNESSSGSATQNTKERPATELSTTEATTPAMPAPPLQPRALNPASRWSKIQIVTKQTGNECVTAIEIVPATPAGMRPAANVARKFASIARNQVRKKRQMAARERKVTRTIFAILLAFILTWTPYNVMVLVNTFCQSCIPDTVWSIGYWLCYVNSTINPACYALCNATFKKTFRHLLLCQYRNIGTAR
M4 ag = agonists of human muscarinic M4 receptor (CHRM4); activation, % at 3 µM; CHO-K1 hM4/Gqi5, Fluo-8 calcium fluorescence; vehicle 0%, full acetylcholine response 100%; AID 624127; P08173; 360,000 compounds, 0.14% hits;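 active means activation above the run mean over all test wells plus 3 SD, cut at about 32% in these data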;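 further: peak over basal fluorescence ratio per well then scaled between controls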
CHRM4 antagonist = antagonists of human muscarinic M4 receptor (CHRM4) | P08173 | CHO-hM4 cells, ACh EC80, Fluo-8 calcium fluorescence | inhibition, % at 3 µM | 360,000 compounds, 0.73% hits;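 active means inhibition above its plate's cutoff, the mean inhibition of sample wells plus 3 SD, cut at about 27% in these data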
CHRM5 agonist = CHRM5 agonism in calcium assay | CHO-K1 hM5 cells, Fluo-8 calcium fluorescence; 0% DMSO wells, 100% maximal acetylcholine response | activation, % at 3 µM | 360,000 compounds, 0.19% hits;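 active means activation above the run's mean over test compounds plus 3 SD, cut at about 23% in these data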;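 further: signal is peak over basal fluorescence ratio across the kinetic read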
CHRM5 PAM = potentiates acetylcholine response at human M5 receptor; CHO-K1 hM5, Fluo-8 calcium, ACh EC20 PAM; 0% = ACh EC20, 100% = ACh EC100; activation, % at 3 µM; P08912; 360,000 compounds, 0.3% hits;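 active means activation above the run cutoff, the mean activation of all test compounds plus 3 SD, cut at about 18% in these data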
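Measured by: Fluo-8 calcium fluorescence; material: human M5 receptor in CHO-K1 cells; schedule: Post-acetylcholine fluorescence recording 140 s; benchmarks: low control EC20 acetylcholine (0%), high control EC100 acetylcholine (100%); read-out: Max/basal fluorescence ratio as % of EC20–EC100 ACh window; compound: single dose, 3 µM nominal final test concentration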
M5 antag = antagonists of human muscarinic M5 receptor (CHRM5) | 360,000 compounds, 0.59% hits | CHO-hM5 cells, Fluo-8 calcium fluorescence, ACh EC80 | P08912 | AID 624040 | inhibition, % at 3 µM;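 active means inhibition above a per-plate cutoff, the mean of that plate's test compounds plus 3 SD, cut at about 27% in these data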
Of the large screens only hits and unclear results are named; the others gave an inactive call; ! = repeats disagree. A selection: hits, their analogues and other compounds. The true share with any hit is near 1.8%.

CCCc1cc(C(=O)NNC(=S)NC2CCCCC2)cs1	CHRM4 PAM 18
O=C(NCc1ccc(F)cc1)C1(S(=O)(=O)c2ccc(Cl)cc2)CC1	none
O=C(Nc1ccc(F)c(Cl)c1)C1CCCN(C2=NS(=O)(=O)c3ccccc32)C1 (stereo unspecified)	CHRM4 PAM 24
COc1ccc(C(=O)NCCN2CCC(n3c(=O)[nH]c4ccccc43)CC2)cc1F	none
CN(C)S(=O)(=O)c1cccc(COC(=O)Cc2c(F)cccc2Cl)c1	none
CC(=O)[C@@]1(O)CCC2C3C=CC4=CC(=O)CC[C@]4(C)C3CC[C@@]21C (stereo partly specified)	none
Cc1cccc(S(=O)(=O)NC2CCCCCCC2)c1	none
COC(=O)c1cccc(NC(=O)CSc2nc(O)c(-c3ccccc3)c(=O)[nH]2)c1	CHRM4 PAM 24.4
CC(CCc1ccc(O)cc1)NC(c1ccccc1)c1ccc(Cl)cc1 (stereo unspecified)	none
CCc1c(-c2cccc(OC)c2)ncn1Cc1cccc(-c2ccccc2)c1	CHRM4 antagonist 34
Cn1c(SCCN2CCCC2)nnc1C1CCN(S(=O)(=O)c2cccc(F)c2)CC1	CHRM4 antagonist 32
CCC(C)c1ccc(OCC(=O)Nc2ccc3c(c2)C(=O)NC3=O)cc1 (stereo unspecified)	none
CC1(c2ccccc2)CC(C)(C)N2C(=O)Cc3cccc1c32 (stereo unspecified)	CHRM4 antagonist 33
CCCCCC[N+](C)(C)CC/C=C1/c2ccccc2Sc2ccc(Cl)cc21	CHRM4 antagonist 99, M5 antag 99
COc1ccc([N+](=O)[O-])c(S(=O)(=O)c2ccccc2)n1	CHRM4 antagonist 30
CC(=O)Nc1ccc(S(=O)(=O)NCc2ccc(C(=O)NCCN(C)Cc3ccccc3)cc2)cc1	none
Fc1cccc(F)c1-n1c(CN2CCCC2)csc1=S	CHRM4 antagonist 68.1
COc1ccc(C(=O)c2ccc(Br)cc2)cc1	none
CN(C)c1ccc(CN2CCC(C(=O)NC(c3ccc(F)cc3)c3ccc4ccccc4n3)CC2)cc1 (stereo unspecified)	M5 antag 35.8
Cc1cccc(C)c1NC(=O)CS(=O)CC(=O)Nc1ccc(F)cc1F (stereo unspecified)	none
CN(C)CCOC(=O)C1(c2ccccc2)CCCC1	CHRM4 antagonist 77, M5 antag 86
CN(C)CC/C=C1\c2ccccc2COc2ccccc21	CHRM4 antagonist 67, M5 antag 98
CC(Cc1cccs1)NC(=O)Nc1ccc([N+](=O)[O-])cc1 (stereo unspecified)	M5 antag 30
O=C(NC(=S)NCCC1=CCCCC1)c1cccnc1	none
CCc1ccc(N2CC(O)(c3cccs3)[N+]3=C2SCCC3)cc1 (stereo unspecified)	M5 antag 33
O=C(CSc1nnc2c(n1)[nH]c1ccccc12)OCc1ccccc1	none
O=C(C1CCCCC1)N1CCC2CC1c1cc(N3CCCCC3)ccc12 (stereo unspecified)	CHRM4 antagonist 37
CCN1CCCC(OC(=O)C(c2ccccc2)c2ccccc2)C1 (stereo unspecified)	CHRM4 antagonist 32.1, M5 antag 57.3
CC(=O)Nc1cccc(-c2cnc(N)c(C(=O)c3cccnc3)n2)c1	none
CC(C)Oc1ccc(CN2CCC2(C)C(=O)Nc2cccc3cccnc23)cc1 (stereo unspecified)	none
Cc1ccccc1C(=O)N/N=C/c1ccc(Sc2ccccn2)o1	CHRM5 PAM 24
CCN1C(=C(C#N)C#N)C=Cc2cc(C)ccc21	none
CN1OC[C@@H]2CN(S(=O)(=O)c3cccc4ccccc34)[C@H](c3ccc(-c4ccccc4)cc3)C[C@@H]21	none
CCC(=O)OCCNc1cc(SCCC(=O)OC)c2nonc2c1[N+](=O)[O-]	none
CS(=O)(=O)c1ccc(NC(=O)c2cc3c(cc2Cl)N2CCCCCC2=NS3(=O)=O)cc1	none
C=CCN1C(=O)C2(OCCCO2)c2cc(C)ccc21	CHRM5 PAM 20
CN(C)S(=O)(=O)c1cccc(-c2nnc3n2CCCCC3)c1	none
Cc1sc2ncnc(NS(=O)(=O)c3ccc(Cl)cc3)c2c1C	none
Oc1ccccc1C1=NC(c2ccccc2)NC(c2ccccc2)C1 (stereo unspecified)	none
O=C(Nc1ccccc1)c1cc(C2COCCN2C(=O)C2CC2)on1 (stereo unspecified)	none
O=C(C1=C(O)C(=O)N(CCN2CCOCC2)C1c1cccc(O)c1)c1cc2ccccc2o1 (stereo unspecified)	CHRM4 PAM 18.9
CN1CC(=O)N2[C@H](c3ccc4c(c3)OCO4)c3[nH]c4ccccc4c3C[C@@H]2C1=O	none
CCN(CC)CCn1c(NCc2ccco2)nc2ccccc21	none
O=C1[C@@H]2Cc3c([nH]c4ccccc34)CN2C(=O)CN1CCCO	none
O=C(c1ccco1)N1CCN(C(=O)c2ccc(Br)o2)CC1	none
COc1cc(C)ccc1S(=O)(=O)N1CCN(C23CC4CC(CC(C4)C2)C3)CC1	CHRM4 antagonist 89
c1ccc(-n2cnc3ccccc32)nc1	none
O=C(CN1CCN(C(=O)CNC(=O)c2ccc3c(c2)OCO3)CC1)Nc1ccccc1Cl	none
Cn1c(=O)c(NCCO)c2c3c(cccc31)C(=O)c1ccccc1-2	M4 ag 39, CHRM5 agonist 32
CC(=O)NCCC(=O)NCc1ccc(F)cc1	CHRM4 PAM 22
O=C(CC1C(=O)NCCN1CC1CCCCC1)NCc1ccc(F)cc1F (stereo unspecified)	none
COC(=O)C1=NN(c2ccccc2)C2(S1)SC(C(C)=O)=C(C)N2c1ccccc1 (stereo unspecified)	none
CC1CN(C(=O)CSc2nnc(-c3ccccc3)o2)CC(C)O1 (stereo unspecified)	CHRM5 PAM 22
O=C(c1ccccc1)c1ccc2ccccc2c1	none
CCOc1ccc(NC(=O)CSc2nc(=O)n(CCCN3CCOCC3)c3c2CCC3)cc1	none
CC1=NOC(=O)/C1=C\c1ccc(-c2cccc(Cl)c2)o1	CHRM4 antagonist 54
COc1ccc2c(C#CCCO)c(-c3ccc(S(C)(=O)=O)cc3)sc2c1	CHRM4 antagonist 32
Cc1ccc(CNC(=O)C(=O)NCC2CCCN2S(=O)(=O)c2cc(C)ccc2C)cc1 (stereo unspecified)	none
CC1CCN(C(=O)Cn2cc(C#N)c3ccccc32)CC1	CHRM4 antagonist 27
CCCCN(C(=O)c1ccc(N2CCCC2=O)cc1)c1c(N)n(CCC)c(=O)[nH]c1=O	none

Bioassay records: PubChem, The Scripps Research Institute Molecular Screening Center
